# According to ChEMBL document CHEMBL2417507, “Synthesis and bioevaluation of some new isoniazid derivatives” (Bioorg Med Chem, 2013):
# Active and inactive are the calls of the source. No cut-off for these calls is given here.
# Key:
# HCT-8 [1] = test: Cell cycle arrest in human HCT8 cells assessed as accumulation at G2/M phase at 50 ug/mL after 24 hrs by propidium iodide staining-based flow cytometric analysis (reference value: 13.83%); type: ADME; settings: hct-8, 24 h
# HCT-8 [2] = test: Cell cycle arrest in human HCT8 cells assessed as accumulation at S phase at 50 ug/mL after 24 hrs by propidium iodide staining-based flow cytometric analysis (reference value: 39.43%); type: ADME; settings: hct-8, 24 h
# [3] = Induction of apoptosis in human HCT8 cells assessed as viable cells at 50 ug/mL after 24 hrs by Annexin V-FITC and propidium iodide staining-based flow cytometric analysis (reference value: 87.7%); type: cell-based, HCT-8; settings: read-out: Activity
# HCT-8 [4] = test: Induction of apoptosis in human HCT8 cells assessed as early apoptotic cells at 50 ug/mL after 24 hrs by Annexin V-FITC and propidium iodide staining-based flow cytometric analysis (reference value: 1.57%); type: cell-based; settings: hct-8, 24 h
# HCT-8 [5] = test: Induction of apoptosis in human HCT8 cells assessed as late apoptotic cells at 50 ug/mL after 24 hrs by Annexin V-FITC and propidium iodide staining-based flow cytometric analysis (reference value: 2.97%); type: cell-based; settings: hct-8, 24 h
# HCT-8 [6] = test: Induction of apoptosis in human HCT8 cells assessed as necrotic cells at 50 ug/mL after 24 hrs by Annexin V-FITC and propidium iodide staining-based flow cytometric analysis (reference value: 7.73%); type: cell-based; settings: hct-8, 24 h
# Acinetobacter baumannii [7] = test: Antibacterial activity against Acinetobacter baumannii 192 assessed as growth inhibition at 1 mg/mL after 24 hrs by agar-disk diffusion technique; type: functional, organism-based
# Method in brief: (§1)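 Agar-disk diffusion, adapted: plates seeded with 0.5 McFarland suspension prepared from 24 h cultures; 5 µL of a 1 mg/mL compound solution spotted onto the seeded solid medium; incubated 24 h at 37 °C. Stocks made in DMSO.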
# Acinetobacter baumannii [8] = test: Antibacterial activity against Acinetobacter baumannii 136 assessed as growth inhibition at 1 mg/mL after 24 hrs by agar-disk diffusion technique; type: functional, organism-based; method in brief: as §1
# Acinetobacter baumannii [9] = test: Antibacterial activity against Acinetobacter baumannii 135 assessed as growth inhibition at 1 mg/mL after 24 hrs by agar-disk diffusion technique; type: functional, organism-based; method in brief: as §1
# Pseudomonas putida = test: Antibacterial activity against Pseudomonas putida 160 assessed as growth inhibition at 1 mg/mL after 24 hrs by agar-disk diffusion technique; type: functional, organism-based; method in brief: as §1
# Pseudomonas aeruginosa [10] = test: Antibacterial activity against Pseudomonas aeruginosa 1144 assessed as growth inhibition at 1 mg/mL after 24 hrs by agar-disk diffusion technique; type: functional, organism-based; method in brief: as §1
# Pseudomonas aeruginosa [11] = test: Antibacterial activity against Pseudomonas aeruginosa ATCC 27853 assessed as growth inhibition at 1 mg/mL after 24 hrs by agar-disk diffusion technique; type: functional, organism-based; method in brief: as §1
# Citrobacter koseri = test: Antibacterial activity against Citrobacter koseri 1742 assessed as growth inhibition at 1 mg/mL after 24 hrs by agar-disk diffusion technique; type: functional, organism-based; method in brief: as §1
# Enterobacter cloacae = test: Antibacterial activity against Enterobacter cloacae 1845 assessed as growth inhibition at 1 mg/mL after 24 hrs by agar-disk diffusion technique; type: functional, organism-based; method in brief: as §1
# Staphylococcus aureus = test: Antibacterial activity against Staphylococcus aureus assessed as growth inhibition at 1 mg/mL after 24 hrs by agar-disk diffusion technique; type: functional, organism-based; method in brief: as §1
# Staphylococcus hominis = test: Antibacterial activity against Staphylococcus hominis 1813 assessed as growth inhibition at 1 mg/mL after 24 hrs by agar-disk diffusion technique; type: functional, organism-based; method in brief: as §1
# [12] = test system: Mycobacterium tuberculosis; test: Antimycobacterial activity against Mycobacterium tuberculosis after 8 days by micro plate Alamar Blue assay; type: functional; settings: 192 h
# Method in brief: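 Clinical M. tuberculosis strain grown in Middlebrook 7H9 broth. Compounds were dissolved in DMSO and serially diluted twofold on the plate, final 25 to 0.012 µg/mL. Plates were sealed and held 8 days at 37 °C. Alamar Blue with 10% Tween 80 (1:1) was then added for another 24 h at 37 °C. MIC was the lowest concentration preventing the blue-to-pink change.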
# [13] = test system: Radical scavenging activity; test: Antioxidant activity assessed as DPPH radical scavenging activity at 0.1 mg/mL after 30 mins under dark conditions by spectrophotometric analysis relative to control; type: functional
# Method in brief: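 Compounds dissolved in methanol at 0.1 mg/mL; 0.2 mL mixed with 1.8 mL of 2 × 10^-4 M DPPH in methanol and kept in the dark 30 min. Absorbance read at 517 nm. The blank was DPPH plus methanol. TAC (%) = (Abs initial − Abs 30 min)/Abs initial × 100.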
# HCT-8 [14] = test: Cell cycle arrest in human HCT8 cells assessed as accumulation at G0/G1 phase at 50 ug/mL after 24 hrs by propidium iodide staining-based flow cytometric analysis (reference value: 46.43%); type: ADME; settings: hct-8, 24 h
# HCT-8 [15] = test: Increase in NAT1 gene expression in human HCT8 cells at 50 ug/mL after 24 hrs by RT-PCR analysis; type: ADME, cell-based; settings: hct-8, 24 h
# HCT-8 [16] = test: Increase in NAT2 gene expression in human HCT8 cells at 50 ug/mL after 24 hrs by RT-PCR analysis; type: ADME, cell-based; settings: hct-8, 24 h
# HCT-8 [17] = test: Cell cycle arrest in human HCT8 cells assessed as accumulation at G2/M phase at 25 ug/mL after 24 hrs by propidium iodide staining-based flow cytometric analysis (reference value: 13.83%); type: ADME; settings: hct-8, 24 h
# HCT-8 [18] = test: Cell cycle arrest in human HCT8 cells assessed as accumulation at S phase at 25 ug/mL after 24 hrs by propidium iodide staining-based flow cytometric analysis (reference value: 39.43%); type: ADME; settings: hct-8, 24 h
# HCT-8 [19] = test: Cell cycle arrest in human HCT8 cells assessed as accumulation at G0/G1 phase at 25 ug/mL after 24 hrs by propidium iodide staining-based flow cytometric analysis (reference value: 46.43%); type: ADME; settings: hct-8, 24 h
# HCT-8 [20] = test: Cytotoxicity against human HCT8 cells at 50 ug/mL after 24 hrs by trypan blue exclusion assay; type: cell-based; settings: hct-8, 24 h
# Method in brief: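 HCT8 cells (3 × 10^5 per 3.5-cm well) treated 24 h, then trypsinised, spun and resuspended in PBS. Suspension mixed 1:1 with 0.4% trypan blue for 1 min and viable/non-viable cells counted on a haemocytometer. Each experiment repeated three times.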
# Acinetobacter baumannii [21] = test: Antibacterial activity against Acinetobacter baumannii 122 assessed as growth inhibition at 1 mg/mL after 24 hrs by agar-disk diffusion technique; type: functional, organism-based; method in brief: as §1
# Pseudomonas aeruginosa [22] = test: Antibacterial activity against Pseudomonas aeruginosa 165 assessed as growth inhibition at 1 mg/mL after 24 hrs by agar-disk diffusion technique; type: functional, organism-based; method in brief: as §1
# Klebsiella pneumoniae = test: Antibacterial activity against Klebsiella pneumoniae 1756 assessed as growth inhibition at 1 mg/mL after 24 hrs by agar-disk diffusion technique; type: functional, organism-based; method in brief: as §1
# Escherichia coli = test: Antibacterial activity against Escherichia coli 1777 assessed as growth inhibition at 1 mg/mL after 24 hrs by agar-disk diffusion technique; type: functional, organism-based; method in brief: as §1
# Proteus mirabilis = test: Antibacterial activity against Proteus mirabilis 1751 assessed as growth inhibition at 1 mg/mL after 24 hrs by agar-disk diffusion technique; type: functional, organism-based; method in brief: as §1
# HCT-8 [23] = test: Decrease in NAT1 gene expression in human HCT8 cells at 25 ug/mL after 24 hrs by RT-PCR analysis; type: ADME, cell-based; settings: hct-8, 24 h
# Acinetobacter baumannii [24] = test: Antibacterial activity against Acinetobacter baumannii 247 assessed as growth inhibition at 1 mg/mL after 24 hrs by agar-disk diffusion technique; type: functional, organism-based; method in brief: as §1
# Acinetobacter baumannii [25] = test: Antibacterial activity against Acinetobacter baumannii 125 assessed as growth inhibition at 1 mg/mL after 24 hrs by agar-disk diffusion technique; type: functional, organism-based; method in brief: as §1
# Morganella morganii = test: Antibacterial activity against Morganella morganii 2810 assessed as growth inhibition at 1 mg/mL after 24 hrs by agar-disk diffusion technique; type: functional, organism-based; method in brief: as §1
# HCT-8 [26] = test: Decrease in NAT2 gene expression in human HCT8 cells at 25 ug/mL after 24 hrs by RT-PCR analysis; type: ADME, cell-based; settings: hct-8, 24 h
SMILES,Activity (HCT-8 [1]) [%],Activity (HCT-8 [2]) [%],"viability at 24 h, 50 ug/mL [3] [%]",Activity (HCT-8 [4]) [%],Activity (HCT-8 [5]) [%],Activity (HCT-8 [6]) [%],growth inhibition (GI) (Acinetobacter baumannii [7]),growth inhibition (GI) (Acinetobacter baumannii [8]),growth inhibition (GI) (Acinetobacter baumannii [9]),growth inhibition (GI) (Pseudomonas putida),growth inhibition (GI) (Pseudomonas aeruginosa [10]),growth inhibition (GI) (Pseudomonas aeruginosa [11]),growth inhibition (GI) (Citrobacter koseri),growth inhibition (GI) (Enterobacter cloacae),growth inhibition (GI) (Staphylococcus aureus),growth inhibition (GI) (Staphylococcus hominis),MIC [12] [µg/mL],TAC [13] [%],Activity (HCT-8 [14]) [%],growth inhibition (GI) (Proteus mirabilis),also measured
NC(S)(/C=C/c1ccccc1)NNC(=O)c1ccncc1 (stereo unspecified),18.72,25.9,67.9,0.95,12.2,18.9,Active,Active,Active,Active,Active,Active,Active,Active,Active,Active,0.391,88.2,59.95,–,Activity (HCT-8 [15]): Toxic; Activity (HCT-8 [16]): Toxic
NC(=S)/C=C/c1ccccc1,–,–,28.3,12.9,36,22.9,–,Active,Active,Active,–,–,Active,Active,Active,Active,–,35.7,–,Active,Activity (HCT-8 [17]): 27.82%; Activity (HCT-8 [18]): 43.45%; Activity (HCT-8 [19]): 33.09%; Activity (HCT-8 [20]): Toxic; growth inhibition (GI) (Acinetobacter baumannii [21]): Active; growth inhibition (GI) (Pseudomonas aeruginosa [22]): Active; growth inhibition (GI) (Klebsiella pneumoniae): Active; growth inhibition (GI) (Escherichia coli): Active; Activity (HCT-8 [23]): Toxic
NC(=S)/C=C/c1ccc(Cl)cc1,–,–,18.7,22.7,33.7,24.9,–,Active,Active,Active,–,inactive,–,–,Active,–,–,15.7,–,inactive,Activity (HCT-8 [17]): 13.01%; Activity (HCT-8 [18]): 56.31%; Activity (HCT-8 [19]): 31.35%; Activity (HCT-8 [20]): Toxic; growth inhibition (GI) (Acinetobacter baumannii [24]): inactive; growth inhibition (GI) (Acinetobacter baumannii [25]): inactive; growth inhibition (GI) (Klebsiella pneumoniae): inactive; growth inhibition (GI) (Morganella morganii): inactive; Activity (HCT-8 [26]): Toxic
Cc1ccc(/C=C/C(N)(S)NNC(=O)c2ccncc2)cc1 (stereo unspecified),11.15,13.1,54.3,1.16,16,28.5,inactive,Active,Active,Active,Active,inactive,–,Active,Active,Active,0.781,12.5,72.35,inactive,growth inhibition (GI) (Acinetobacter baumannii [24]): inactive; growth inhibition (GI) (Pseudomonas aeruginosa [22]): Active; Activity (HCT-8 [15]): Toxic; Activity (HCT-8 [16]): Toxic
